This is an account of results in ChEMBL document CHEMBL2406927, “Inhibitory effect of resveratrol dimerized derivatives on nitric oxide production in lipopolysaccharide-induced RAW 264.7 cells” (Bioorg Med Chem Lett, 2013).

Where only a bound is given, the exact number is not on record here.

The test system of one assay is RAW264.7. In words: Antiinflammatory activity in mouse RAW264.7 cells assessed as inhibition of LPS-induced NO production treated 2 hrs before LPS challenge measured after 24 hrs. The assay is classed as functional, cell-based. Conditions: Mus musculus, RAW264.7; read-out: IC50; call rule not given here. Summed up:
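Cells were pretreated with compound for 2 h before LPS (1 μg/mL), then incubated 24 h. NO production was determined by nitrite/nitrate assay and expressed as a percentage of LPS-stimulated cells (means, SEM). IC50 is the concentration giving 50% inhibition of NO production. Data come from at least three independent experiments, each run in duplicate.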
With `COc1ccc([C@@H]2c3c(OC)cc(OC)cc3/C(=C/c3ccc(F)cc3)[C@H]2c2cc(OC)cc(OC)c2)cc1`, the IC50 was over 200 µM.
The same measure, in the same setting: as for `COc1ccc(CSC2c3cc(OC)cc(OC)c3[C@@H](c3ccccc3)[C@@H]2c2cc(OC)cc(OC)c2)cc1` (some centres undefined), the figure is over 200 µM; as for `COc1ccc([C@@H]2c3c(OC)cc(OC)cc3C(SCc3ccccc3)[C@H]2c2cc(OC)cc(OC)c2)cc1` (some centres undefined), over 200 µM.
Still for that read-out and setting: as for `COc1ccc(CSC2c3cc(OC)cc(OC)c3[C@@H](c3ccc(OC)cc3)[C@@H]2c2cc(OC)cc(OC)c2)cc1` (some centres undefined), the figure is 12.5 µM; as for `COc1ccc([C@@H]2c3c(OC)cc(OC)cc3C(C(O)c3ccc(Cl)cc3)[C@H]2c2cc(OC)cc(OC)c2)cc1` (some centres undefined), over 200 µM; as for `COc1ccc([C@@H]2c3c(OC)cc(OC)cc3C(C(O)c3ccc(F)cc3)[C@H]2c2cc(OC)cc(OC)c2)cc1` (some centres undefined), over 200 µM.
The same measure, in the same setting: as for `COc1ccc(C(O)C2c3cc(OC)cc(OC)c3[C@@H](c3ccc(OC)cc3)[C@@H]2c2cc(OC)cc(OC)c2)cc1` (some centres undefined), the figure is over 200 µM; as for `COc1cc(OC)cc([C@@H]2C(=O)c3cc(OC)cc(OC)c3[C@H]2c2ccccc2)c1`, 27.1 µM.
For the compound `COc1ccc([C@@H]2c3c(OC)cc(OC)cc3C(SCc3ccc(F)cc3)[C@H]2c2cc(OC)cc(OC)c2)cc1` (some centres undefined), the IC50 is over 200 µM.
With `COc1ccc(/C=C2/c3cc(OC)cc(OC)c3[C@@H](c3ccc(OC)cc3)[C@@H]2c2cc(OC)cc(OC)c2)cc1`, the half-maximal inhibitory concentration (IC50) came out at 6.26 µM.
The same measure, in the same setting: as for `COc1ccc([C@@H]2c3c(OC)cc(OC)cc3C(SCc3ccc(Cl)cc3)[C@H]2c2cc(OC)cc(OC)c2)cc1` (some centres undefined), the figure is over 200 µM; as for `COc1ccc([C@@H]2c3c(OC)cc(OC)cc3C(SCc3ccc(C)cc3)[C@H]2c2cc(OC)cc(OC)c2)cc1` (some centres undefined), over 200 µM.
On to `COc1ccc([C@@H]2c3c(OC)cc(OC)cc3C(=O)[C@H]2c2cc(OC)cc(OC)c2)cc1`, for which the concentration for half-maximal inhibition (IC50) is over 200 µM.
On the same count and under the same terms, the figure for `COc1ccc([C@@H]2c3c(OC)cc(OC)cc3/C(=C/c3ccc(Cl)cc3)[C@H]2c2cc(OC)cc(OC)c2)cc1` is over 200 µM; for `O=C1c2cc(O)cc(O)c2[C@@H](c2ccc(O)cc2)[C@@H]1c1cc(O)cc(O)c1` [ISOPAUCIFLORAL F] it is over 200 µM.

The same assay, now with this note: raw264.7.
As for `Oc1ccc(/C=C2/c3cc(O)cc(O)c3[C@@H](c3ccc(O)cc3)[C@@H]2c2cc(O)cc(O)c2)cc1`, the half-inhibitory concentration (IC50) result is listed as “Not Active”.
Same read-out and setting: the entry for `COc1cc(OC)cc([C@@H]2C(O)c3cc(OC)cc(OC)c3[C@H]2c2ccc(F)cc2)c1` (some centres undefined) is “Not Active”.

In the next assay the test system is RAW264.7. The assay is described as follows: Antiinflammatory activity in mouse RAW264.7 cells assessed as LPS-induced NO production at 10 uM treated 2 hrs before LPS challenge measured after 24 hrs.
Details: not given
As for `COc1ccc([C@@H]2c3c(OC)cc(OC)cc3/C(=C/c3ccc(F)cc3)[C@H]2c2cc(OC)cc(OC)c2)cc1`, the NO production % at 10 µM worked out at 95.9%.
Same read-out and setting: the figure for `Oc1ccc(/C=C2/c3cc(O)cc(O)c3[C@@H](c3ccc(O)cc3)[C@@H]2c2cc(O)cc(O)c2)cc1` is 70%.
Consider `COc1ccc(CSC2c3cc(OC)cc(OC)c3[C@@H](c3ccccc3)[C@@H]2c2cc(OC)cc(OC)c2)cc1` (some centres undefined), for which the NO production % at 10 µM came to 72.4%.
For `COc1ccc([C@@H]2c3c(OC)cc(OC)cc3C(SCc3ccccc3)[C@H]2c2cc(OC)cc(OC)c2)cc1` (some centres undefined), the NO production % at 10 µM was 78.1%.
The same measure, in the same setting: the figure for `COc1ccc(CSC2c3cc(OC)cc(OC)c3[C@@H](c3ccc(OC)cc3)[C@@H]2c2cc(OC)cc(OC)c2)cc1` (some centres undefined) is 70.5%.
With `COc1ccc([C@@H]2c3c(OC)cc(OC)cc3C(C(O)c3ccc(Cl)cc3)[C@H]2c2cc(OC)cc(OC)c2)cc1` (some centres undefined), the NO production % at 10 µM is 77.5%.
The same measure, in the same setting: the figure for `COc1ccc([C@@H]2c3c(OC)cc(OC)cc3C(C(O)c3ccc(F)cc3)[C@H]2c2cc(OC)cc(OC)c2)cc1` (some centres undefined) is 81.4%; for `COc1ccc(C(O)C2c3cc(OC)cc(OC)c3[C@@H](c3ccc(OC)cc3)[C@@H]2c2cc(OC)cc(OC)c2)cc1` (some centres undefined) it is 77%; for `COc1cc(OC)cc([C@@H]2C(=O)c3cc(OC)cc(OC)c3[C@H]2c2ccccc2)c1` it is 66%.
Same read-out and setting: the figure for `COc1cc(OC)cc([C@@H]2C(O)c3cc(OC)cc(OC)c3[C@H]2c2ccc(F)cc2)c1` (some centres undefined) is 54%; for `COc1ccc([C@@H]2c3c(OC)cc(OC)cc3C(SCc3ccc(F)cc3)[C@H]2c2cc(OC)cc(OC)c2)cc1` (some centres undefined) it is 92.5%; for `COc1ccc(/C=C2/c3cc(OC)cc(OC)c3[C@@H](c3ccc(OC)cc3)[C@@H]2c2cc(OC)cc(OC)c2)cc1` it is 56.1%.
Same read-out and setting: the figure for `COc1ccc([C@@H]2c3c(OC)cc(OC)cc3C(SCc3ccc(Cl)cc3)[C@H]2c2cc(OC)cc(OC)c2)cc1` (some centres undefined) is 79.8%; for `COc1ccc([C@@H]2c3c(OC)cc(OC)cc3C(SCc3ccc(C)cc3)[C@H]2c2cc(OC)cc(OC)c2)cc1` (some centres undefined) it is 86.3%; for `COc1ccc([C@@H]2c3c(OC)cc(OC)cc3C(=O)[C@H]2c2cc(OC)cc(OC)c2)cc1` it is 60.9%.
As to `COc1ccc([C@@H]2c3c(OC)cc(OC)cc3/C(=C/c3ccc(Cl)cc3)[C@H]2c2cc(OC)cc(OC)c2)cc1`, the NO production % at 10 µM was determined as 90.7%.
As for `O=C1c2cc(O)cc(O)c2[C@@H](c2ccc(O)cc2)[C@@H]1c1cc(O)cc(O)c1` [ISOPAUCIFLORAL F], the NO production % at 10 µM stood at 97.1%.

The term IC50 denotes the concentration that inhibits the measured activity by half.
